Results taken from ChEMBL document CHEMBL4422685, “Design, synthesis and evaluation of a series of 5-methoxy-2,3-naphthalimide derivatives as AcrB inhibitors for the reversal of bacterial resistance” (Bioorg Med Chem Lett, 2019).

How the values were obtained:
[1] = target: T1, Multidrug efflux pump subunit AcrB (Escherichia coli (strain K12)) (UniProt P31224); experiment: Inhibition of AcrB in wild-type drug-resistant Escherichia coli […] assessed as potentiation of chloramphenicol-induced antimicrobial activity by measuring chloramphenicol MIC at 32 ug/ml by checkerboard titration method (Rvb =16 ug/ml)
T1 sequence (whole entry): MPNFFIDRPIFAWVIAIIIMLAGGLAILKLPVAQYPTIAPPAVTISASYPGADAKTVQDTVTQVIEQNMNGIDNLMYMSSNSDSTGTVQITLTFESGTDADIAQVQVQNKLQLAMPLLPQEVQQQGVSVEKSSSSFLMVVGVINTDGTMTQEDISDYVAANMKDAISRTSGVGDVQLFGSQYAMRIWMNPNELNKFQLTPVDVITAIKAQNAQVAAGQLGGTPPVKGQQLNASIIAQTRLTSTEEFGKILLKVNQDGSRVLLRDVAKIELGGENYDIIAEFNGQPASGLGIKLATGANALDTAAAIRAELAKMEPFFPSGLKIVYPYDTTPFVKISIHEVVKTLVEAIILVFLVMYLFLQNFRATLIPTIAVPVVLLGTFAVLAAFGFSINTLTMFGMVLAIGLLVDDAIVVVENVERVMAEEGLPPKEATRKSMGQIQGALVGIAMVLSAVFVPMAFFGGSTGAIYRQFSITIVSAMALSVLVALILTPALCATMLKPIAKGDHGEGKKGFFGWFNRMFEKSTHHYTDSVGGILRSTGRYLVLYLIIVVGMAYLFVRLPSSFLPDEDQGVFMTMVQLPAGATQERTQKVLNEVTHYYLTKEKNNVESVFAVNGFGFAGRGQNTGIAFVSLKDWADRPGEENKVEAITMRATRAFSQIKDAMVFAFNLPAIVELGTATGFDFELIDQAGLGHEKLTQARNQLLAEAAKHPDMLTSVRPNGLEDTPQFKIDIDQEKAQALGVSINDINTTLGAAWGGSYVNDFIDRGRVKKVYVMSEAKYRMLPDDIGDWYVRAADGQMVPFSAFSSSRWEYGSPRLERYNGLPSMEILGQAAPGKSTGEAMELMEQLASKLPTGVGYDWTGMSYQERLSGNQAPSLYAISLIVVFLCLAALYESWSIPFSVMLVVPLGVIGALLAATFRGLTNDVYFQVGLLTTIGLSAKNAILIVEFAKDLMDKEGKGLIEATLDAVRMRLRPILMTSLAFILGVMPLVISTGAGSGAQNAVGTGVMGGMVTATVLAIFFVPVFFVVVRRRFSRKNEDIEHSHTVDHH

[2] = target: T1, Multidrug efflux pump subunit AcrB (Escherichia coli (strain K12)); experiment: Inhibition of AcrB in wild-type drug-resistant Escherichia coli […] assessed as potentiation of chloramphenicol-induced antimicrobial activity by measuring chloramphenicol MIC at 64 ug/ml by checkerboard titration method (Rvb =16 ug/ml)
[3] = target: T1, Multidrug efflux pump subunit AcrB (Escherichia coli (strain K12)); experiment: Inhibition of AcrB in wild-type drug-resistant Escherichia coli […] assessed as potentiation of levofloxacin-induced antimicrobial activity by measuring levofloxacin MIC at 128 ug/ml by checkerboard titration method (reference value: 0.063 ug/ml)
[4] = target: T1, Multidrug efflux pump subunit AcrB (Escherichia coli (strain K12)); experiment: Inhibition of AcrB in wild-type drug-resistant Escherichia coli […] assessed as potentiation of tetraphenyl phosphonium chloride-induced antimicrobial activity by measuring tetraphenyl phosphonium chloride MIC at 16 ug/ml by checkerboard titration method (reference value: 1024 ug/ml)
[5] = target: T1, Multidrug efflux pump subunit AcrB (Escherichia coli (strain K12)); experiment: Inhibition of AcrB in wild-type drug-resistant Escherichia coli […] assessed as potentiation of levofloxacin-induced antimicrobial activity by measuring levofloxacin MIC at 32 ug/ml by checkerboard titration method (reference value: 0.063 ug/ml)
[6] = target: T1, Multidrug efflux pump subunit AcrB (Escherichia coli (strain K12)); experiment: Inhibition of AcrB in wild-type drug-resistant Escherichia coli […] assessed as potentiation of erythromycin-induced antimicrobial activity by measuring erythromycin MIC at 16 ug/ml by checkerboard titration method (reference value: 64 ug/ml)
Escherichia coli [7] = experiment: Toxicity against AcrB deficient Escherichia coli AcrB lacking at 128 ug/ml; type: organism-based; details: in vivo
How it was run: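 MIC determination against wild-type resistant E. coli BW25113 and an isogenic acrB-deleted strain; highest concentration tested 128 mg/L.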

[8] = target: T1, Multidrug efflux pump subunit AcrB (Escherichia coli (strain K12)); experiment: Inhibition of AcrB in wild-type drug-resistant Escherichia coli […] assessed as potentiation of tetraphenyl phosphonium chloride-induced antimicrobial activity by measuring tetraphenyl phosphonium chloride MIC at 8 ug/ml by checkerboard titration method (reference value: 1024 ug/ml)
[9] = target: T1, Multidrug efflux pump subunit AcrB (Escherichia coli (strain K12)); experiment: Inhibition of AcrB in wild-type drug-resistant Escherichia coli […] assessed as potentiation of chloramphenicol-induced antimicrobial activity by measuring chloramphenicol MIC at 8 ug/ml by checkerboard titration method (Rvb =16 ug/ml)
[10] = target: T1, Multidrug efflux pump subunit AcrB (Escherichia coli (strain K12)); experiment: Inhibition of AcrB in wild-type drug-resistant Escherichia coli […] assessed as potentiation of erythromycin-induced antimicrobial activity by measuring erythromycin MIC at 64 ug/ml by checkerboard titration method (reference value: 64 ug/ml)
[11] = target: T1, Multidrug efflux pump subunit AcrB (Escherichia coli (strain K12)); experiment: Inhibition of AcrB in wild-type drug-resistant Escherichia coli […] assessed as potentiation of erythromycin-induced antimicrobial activity by measuring erythromycin MIC at 128 ug/ml by checkerboard titration method (reference value: 64 ug/ml)
[12] = target: T1, Multidrug efflux pump subunit AcrB (Escherichia coli (strain K12)); experiment: Inhibition of AcrB in wild-type drug-resistant Escherichia coli BW2113 assessed as potentiation of chloramphenicol-induced antimicrobial activity by measuring chloramphenicol MIC at 16 ug/ml by checkerboard titration method (Rvb =16 ug/ml)
[13] = target: T1, Multidrug efflux pump subunit AcrB (Escherichia coli (strain K12)); experiment: Inhibition of AcrB in wild-type drug-resistant Escherichia coli […] assessed as potentiation of chloramphenicol-induced antimicrobial activity by measuring chloramphenicol MIC at 128 ug/ml by checkerboard titration method (Rvb =16 ug/ml)
[14] = target: T1, Multidrug efflux pump subunit AcrB (Escherichia coli (strain K12)); experiment: Inhibition of AcrB in wild-type drug-resistant Escherichia coli […] assessed as potentiation of tetraphenyl phosphonium chloride-induced antimicrobial activity by measuring tetraphenyl phosphonium chloride MIC at 32 ug/ml by checkerboard titration method (reference value: 1024 ug/ml)
[15] = target: T1, Multidrug efflux pump subunit AcrB (Escherichia coli (strain K12)); experiment: Inhibition of AcrB in wild-type drug-resistant Escherichia coli […] assessed as potentiation of tetraphenyl phosphonium chloride-induced antimicrobial activity by measuring tetraphenyl phosphonium chloride MIC at 64 ug/ml by checkerboard titration method (reference value: 1024 ug/ml)
Escherichia coli [16] = experiment: Induction of Escherichia coli outer membrane permeabilization assessed as increase in nitrocefin hydrolysis at 128 ug/ml by spectroscopic method; type: organism-based
[17] = target: T1, Multidrug efflux pump subunit AcrB (Escherichia coli (strain K12)); experiment: Inhibition of AcrB in wild-type drug-resistant Escherichia coli […] assessed as potentiation of levofloxacin-induced antimicrobial activity by measuring levofloxacin MIC at 64 ug/ml by checkerboard titration method (reference value: 0.063 ug/ml)
[18] = target: T1, Multidrug efflux pump subunit AcrB (Escherichia coli (strain K12)); experiment: Inhibition of AcrB in wild-type drug-resistant Escherichia coli […] assessed as potentiation of levofloxacin-induced antimicrobial activity by measuring levofloxacin MIC at 16 ug/ml by checkerboard titration method (reference value: 0.063 ug/ml)

| Compound | MIC [1] [µg/mL] | MIC [2] [µg/mL] | MIC [3] [µg/mL] | MIC [4] [µg/mL] | MIC [5] [µg/mL] | MIC [6] [µg/mL] | Activity (Escherichia coli [7]) | MIC [8] [µg/mL] | MIC [9] [µg/mL] | MIC [10] [µg/mL] | MIC [11] [µg/mL] | MIC [12] [µg/mL] | MIC [13] [µg/mL] | MIC [14] [µg/mL] | MIC [15] [µg/mL] | Activity (Escherichia coli [16]) | MIC [17] [µg/mL] | MIC [18] [µg/mL] |
| --- | --- | --- | --- | --- | --- | --- | --- | --- | --- | --- | --- | --- | --- | --- | --- | --- | --- | --- |
| CCCCCCN1C(=O)c2cc3cccc(OC)c3cc2C1=O | 16 | 8 | 0.0313 | 1020 | 0.063 | 32 | Non-Toxic | 1020 | 16 | 16 | 8 | 16 | 8 | 512 | 512 | Non-Toxic | 0.063 | 0.063 |
| CCc1ccccc1N1C(=O)c2cc3cccc(OC)c3cc2C1=O | 16 | 16 | 0.0313 | 1020 | 0.0313 | 64 | Non-Toxic | 1020 | 16 | 64 | 32 | 16 | 8 | 1020 | 1020 | Non-Toxic | 0.0313 | 0.063 |
| CCCCCN1C(=O)c2cc3cccc(OC)c3cc2C1=O | 8 | 8 | 0.0313 | 1020 | 0.063 | 64 | Non-Toxic | 1020 | 16 | 32 | 8 | 16 | 4 | 1020 | 1020 | Non-Toxic | 0.0313 | 0.063 |
| COc1cccc2cc3c(cc12)C(=O)N(C1CCCC1)C3=O | 16 | 16 | 0.063 | 1020 | 0.063 | 64 | Non-Toxic | 1020 | 16 | 16 | 8 | 16 | 16 | 1020 | 1020 | Non-Toxic | 0.063 | 0.063 |
| COc1ccc(CN2C(=O)c3cc4cccc(OC)c4cc3C2=O)cc1 | 16 | 16 | 0.063 | 1020 | 0.063 | 32 | Non-Toxic | 1020 | 16 | 32 | 32 | 16 | 16 | 1020 | 1020 |  | 0.063 | 0.063 |
| COc1ccccc1CN1C(=O)c2cc3cccc(OC)c3cc2C1=O | 16 | 16 | 0.0019 | 1020 | 0.0039 | 64 | Non-Toxic | 1020 | 16 | 64 | 64 | 16 | 16 | 1020 | 1020 | Non-Toxic | 0.0019 | 0.0039 |
| COc1cccc2cc3c(cc12)C(=O)N(C(C)C)C3=O | 8 | 8 | 0.0313 | 1020 | 0.063 | 32 | Non-Toxic | 1020 | 8 | 32 | 32 | 8 | 8 | 1020 | 1020 | Non-Toxic | 0.0313 | 0.063 |
| COc1cccc2cc3c(cc12)C(=O)N(C)C3=O | 16 | 16 | 0.0313 | 1020 | 0.0313 | 64 | Non-Toxic | 1020 | 16 | 32 | 32 | 16 | 16 | 1020 | 1020 |  | 0.0313 | 0.063 |
| COc1cccc2cc3c(cc12)C(=O)N(Cc1ccccc1)C3=O | 16 | 16 | 0.063 | 1020 | 0.063 | 32 | Non-Toxic | 1020 | 16 | 32 | 16 | 16 | 8 | 1020 | 1020 | Non-Toxic | 0.063 | 0.063 |
| COc1cccc2cc3c(cc12)C(=O)N(c1ccccc1Cl)C3=O | 16 | 16 | 0.063 | 1020 | 0.063 | 64 | Non-Toxic | 1020 | 16 | 64 | 16 | 16 | 16 | 1020 | 1020 | Non-Toxic | 0.063 | 0.063 |
